According to ChEMBL document CHEMBL1139766, “Discovery of potent and orally bioavailable heterocycle-based beta3-adrenergic receptor agonists, potential therapeutics for the treatment of obesity” (Bioorg Med Chem Lett, 2007):

What was measured:
[1] = biological target: Beta-1 adrenergic receptor (Homo sapiens, UniProt P08588); assay: Displacement of [125I]iodocyanopindolol from human adrenergic beta-1 receptor expressed in CHO cells; assay type: cell-based
[2] = biological target: Beta-2 adrenergic receptor (Homo sapiens, UniProt P07550); assay: Displacement of [125I]iodocyanopindolol from human adrenergic beta-2 receptor expressed in CHO cells; assay type: cell-based
[3] = biological target: T1, Beta-3 adrenergic receptor (Homo sapiens, UniProt P13945); assay: Intrinsic activity at human adrenergic beta-3 receptor expressed in CHO cells assessed as cAMP production relative to isoproterenol; assay type: functional, cell-based
Summary of the method: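 Functional readout was cAMP levels in Chinese hamster ovary cells expressing the cloned human β3 receptor. Intrinsic activity is given as a percentage of the isoproterenol maximum. Compounds with EC50 < 100 nM and IA > 50% were tested at least twice.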
Target sequence in this assay (P13945 whole entry, looked up): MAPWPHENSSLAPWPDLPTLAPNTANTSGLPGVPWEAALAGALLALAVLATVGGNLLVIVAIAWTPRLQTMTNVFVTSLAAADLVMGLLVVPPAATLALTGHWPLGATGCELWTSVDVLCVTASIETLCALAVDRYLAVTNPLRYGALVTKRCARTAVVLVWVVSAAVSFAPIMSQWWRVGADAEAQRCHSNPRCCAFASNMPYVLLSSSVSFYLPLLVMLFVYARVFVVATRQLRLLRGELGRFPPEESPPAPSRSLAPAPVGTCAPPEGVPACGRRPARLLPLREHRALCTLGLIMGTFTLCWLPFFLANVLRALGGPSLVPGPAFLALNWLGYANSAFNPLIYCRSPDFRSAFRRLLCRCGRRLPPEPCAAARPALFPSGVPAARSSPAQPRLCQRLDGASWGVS

[4] = biological target: T1, Beta-3 adrenergic receptor; assay: Agonist activity at human adrenergic beta-3 receptor expressed in CHO cells assessed as cAMP production; assay type: functional, cell-based
Summary of the method: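 cAMP accumulation measured in CHO cells expressing cloned human β3-AR. Potency given as EC50; intrinsic activity (IA) expressed as % of isoproterenol maximum. Compounds with EC50 < 100 nM and IA > 50% tested at least twice in functional assays.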
Target sequence in this assay (P13945 whole entry): as the sequence (P13945 whole entry, looked up) above

[5] = tested on: Rattus norvegicus; assay: Increase in oxygen consumption in rat at 3 mg/kg, po after 120 mins; assay type: functional
Summary of the method: (§1)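 Rats dosed orally (0.3, 1, 3, 10 mg/kg). Baseline O2 consumption recorded every 10 min for 3 h, then dosing with compound or vehicle and 2 h further recording. Values excluded when ambulatory activity was >100 counts/10 min, along with the first five values of the run and the first value after dosing. Change taken over 0–120 min.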

[6] = Solubility in phosphate buffer at pH 6.5; assay type: physicochemical
Summary of the method: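 Solubility measured in phosphate buffer at pH 6.5.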

[7] = biological target: Beta-3 adrenergic receptor (Rattus norvegicus) (UniProt P26255); assay: Intrinsic activity at rat adrenergic beta-3 receptor assessed as cAMP production relative to isoproterenol; assay type: functional
[8] = organism: Homo sapiens; assay: Selectivity for human adrenergic beta-3 receptor over human adrenergic beta-1 receptor
Summary of the method: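 Selectivity came from radioligand binding on membranes of CHO cells expressing cloned human β1 or β3 receptors, using 125I-iodocyanopindolol. The β3 value is the high-affinity agonist-site KiH, taken from a two-site competition fit. The ratio is β1 Ki over β3 Ki.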

[9] = biological target: Beta-3 adrenergic receptor (Rattus norvegicus, UniProt P26255); assay: Agonist activity at rat adrenergic beta-3 receptor assessed as cAMP production; assay type: functional
[10] = tested on: Rattus norvegicus; assay: Increase in heart rate in rat at 10 mg/kg; assay type: functional
[11] = tested on: Rattus norvegicus; assay: Increase in oxygen consumption in rat at 0.3 mg/kg, po after 120 mins; assay type: functional; summary of the method: as §1
[12] = Oral bioavailability in dog; assay type: ADME, organism-based, Canis lupus familiaris; settings: in vivo
[13] = Half life in dog; assay type: ADME, organism-based, Canis lupus familiaris; settings: in vivo
Summary of the method: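 Half-life determined after IV dosing in dog.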

[14] = organism: Rattus norvegicus; assay: Increase in oxygen consumption in rat after 120 mins; assay type: functional; settings: 2 h; summary of the method: as §1
[15] = tested on: Rattus norvegicus; assay: Increase in oxygen consumption in rat at 10 mg/kg, po after 120 mins; assay type: functional; summary of the method: as §1
[16] = Volume of distribution at steady state in rat; assay type: ADME, organism-based; settings: in vivo, read-out: Vdss
[17] = Volume of distribution at steady state in dog; assay type: ADME, organism-based, Canis lupus familiaris; settings: in vivo, read-out: Vdss
[18] = Oral bioavailability in rat; assay type: ADME, organism-based; settings: in vivo
[19] = tested on: Rattus norvegicus; assay: Increase in oxygen consumption in rat at 1.0 mg/kg, po after 120 mins; assay type: functional; summary of the method: as §1
[20] = Clearance in dog; assay type: ADME, organism-based, Canis lupus familiaris; settings: in vivo
[21] = Clearance in rat; assay type: ADME, organism-based; settings: in vivo
[22] = Half life in rat; assay type: ADME, organism-based; settings: in vivo
Summary of the method: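 Half-life determined after IV dosing in rat.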

Sequence of Beta-2 adrenergic receptor (P07550 whole entry): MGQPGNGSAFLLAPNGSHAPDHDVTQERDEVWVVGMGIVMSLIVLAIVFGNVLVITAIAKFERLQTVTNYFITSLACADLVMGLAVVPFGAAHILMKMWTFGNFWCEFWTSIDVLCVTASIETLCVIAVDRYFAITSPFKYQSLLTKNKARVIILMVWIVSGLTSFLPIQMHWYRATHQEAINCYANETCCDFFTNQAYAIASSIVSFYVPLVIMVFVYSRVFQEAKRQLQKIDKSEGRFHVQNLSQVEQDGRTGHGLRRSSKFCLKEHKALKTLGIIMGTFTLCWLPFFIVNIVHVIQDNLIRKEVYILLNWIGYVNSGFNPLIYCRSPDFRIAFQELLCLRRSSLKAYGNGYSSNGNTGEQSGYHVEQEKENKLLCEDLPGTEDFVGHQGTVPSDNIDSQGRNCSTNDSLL
Sequence of Beta-1 adrenergic receptor (P08588 whole entry): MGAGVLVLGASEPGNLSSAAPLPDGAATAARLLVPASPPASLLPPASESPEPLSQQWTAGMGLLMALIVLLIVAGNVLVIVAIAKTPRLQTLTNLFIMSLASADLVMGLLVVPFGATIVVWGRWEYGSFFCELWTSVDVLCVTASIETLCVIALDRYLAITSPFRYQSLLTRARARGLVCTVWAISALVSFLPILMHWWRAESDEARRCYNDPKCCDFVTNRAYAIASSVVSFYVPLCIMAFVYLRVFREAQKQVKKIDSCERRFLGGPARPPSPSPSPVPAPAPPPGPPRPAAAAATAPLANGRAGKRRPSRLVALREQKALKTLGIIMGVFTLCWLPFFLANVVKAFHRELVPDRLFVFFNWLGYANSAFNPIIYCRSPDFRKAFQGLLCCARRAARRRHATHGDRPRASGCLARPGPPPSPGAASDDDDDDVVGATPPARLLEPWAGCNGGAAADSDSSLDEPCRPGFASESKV
Sequence of Beta-3 adrenergic receptor (Rattus norvegicus) (P26255 whole entry): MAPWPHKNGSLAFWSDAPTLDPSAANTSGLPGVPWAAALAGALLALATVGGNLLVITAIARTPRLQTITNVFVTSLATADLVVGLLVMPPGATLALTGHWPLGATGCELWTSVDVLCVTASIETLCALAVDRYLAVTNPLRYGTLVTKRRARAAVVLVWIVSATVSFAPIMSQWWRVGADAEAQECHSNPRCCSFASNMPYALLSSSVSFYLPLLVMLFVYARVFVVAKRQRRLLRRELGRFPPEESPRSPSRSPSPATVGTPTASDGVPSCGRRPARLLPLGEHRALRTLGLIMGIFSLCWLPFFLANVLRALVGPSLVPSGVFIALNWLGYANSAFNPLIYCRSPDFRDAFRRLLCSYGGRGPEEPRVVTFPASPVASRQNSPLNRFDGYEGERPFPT
Sequence of Beta-3 adrenergic receptor (Rattus norvegicus, UniProt P26255) (P26255 whole entry): as above

Compound | Ki [1] [nM] | Intrinsic activity [3] [%] | EC50 [4] [nM] | also measured
O[C@@H](CNCCOc1ccc(-c2cscn2)cc1)c1cccnc1 | 140 | 85 | 27 | Ki [2]: 10 nM; Activity [5]: 11%; solubility [6]: > 10000 µg/mL; Intrinsic activity [7]: 104%; Ratio Ki [8]: 14.2; EC50 [9]: 26 nM
CCc1nc(-c2ccc(OCCNC[C@H](O)c3cccnc3)cc2)cs1 | 37 | 106 | 170 | 
O[C@@H](CNCCc1ccc(-c2csc(-c3ccccc3)n2)cc1)c1cccnc1 |  | 108 | 2740 | 
O[C@@H](CNCCOc1ccc(-c2csc(-c3cccnc3)n2)cc1)c1cccnc1 | 120 | 121 | 120 | 
OCc1nc(-c2ccc(OCCNC[C@H](O)c3cccnc3)cc2)co1 | 270 | 94 | 42 | Ki [2]: 30 nM; Ratio Ki [8]: 8.6
Cc1nc(-c2ccc(CCNC[C@H](O)c3ccc(Cl)c(NS(C)(=O)=O)c3)cc2)cs1 |  | 121 | 230 | 
O=S(=O)(Nc1ccc(CCNC[C@H](O)c2cccnc2)cc1)c1ccc(-c2nc(-c3ccc(C(F)(F)F)cc3)cs2)cc1 |  | 92 |  | 
Cc1nc(-c2ccc(CCNC[C@H](O)c3cccnc3)cc2)cs1 |  | 55 | 1360 | 
O[C@@H](CNCCOc1ccc(-c2ncco2)cc1)c1cccnc1 |  | 24 | 520 | 
O[C@@H](CNCCOc1ccc(-c2csc(C(F)(F)F)n2)cc1)c1cccnc1 | 100 | 150 | 200 | 
Cc1ocnc1-c1ccc(OCCNC[C@H](O)c2cccnc2)cc1 | 170 | 80 | 309 | 
CS(=O)(=O)Nc1cc([C@@H](O)CNCCc2ccc(-c3csc(-c4ccccc4)n3)cc2)ccc1Cl |  | 70 | 490 | 
O[C@@H](CNCCOc1ccc(-c2csc(-c3ccccc3)n2)cc1)c1cccnc1 | 150 | 53 | 580 | Ki [2]: 500 nM
O[C@@H](CNCCOc1ccc(-c2cocn2)cc1)c1cccnc1 | 200 | 94 | 20 | Activity [10]: 10%; Activity [11]: 8%; bioavailability [12]: 59%; half-life [13]: 5.1 h; ED20 [14]: 2 mg/kg; Ki [2]: 10 nM; Activity [15]: 42%; Vd [16]: 0.89 L/kg; Vd [17]: 2.8 L/kg; Activity [5]: 29%; bioavailability [18]: 66%; Ratio Ki [8]: 20; Activity [19]: 11%; clearance [20]: 6 mL/min/kg; clearance [21]: 13 mL/min/kg; half-life [22]: 1.4 h
Cc1nc(-c2ccc(OCCNC[C@H](O)c3cccnc3)cc2)cs1 | 100 | 106 | 170 | Ki [2]: 120 nM; Activity [15]: 32%; Activity [5]: 20%; Intrinsic activity [7]: 113%; Ratio Ki [8]: 0.8; EC50 [9]: 13 nM
O[C@@H](CNCCOc1ccc(-c2csc(-c3ccncc3)n2)cc1)c1cccnc1 | 97 | 106 | 65 | 
CCc1nc(-c2ccc(CCNC[C@H](O)c3ccc(Cl)c(NS(C)(=O)=O)c3)cc2)cs1 |  | 95 | 130 | 
O[C@@H](CNCCc1ccc(-c2csc(-c3cccnc3)n2)cc1)c1cccnc1 |  | 106 | 1190 | 
CCc1nc(-c2ccc(CCNC[C@H](O)c3cccnc3)cc2)cs1 |  | 80 | 2250 | 
Cc1nc(-c2ccc(OCCNC[C@H](O)c3cccnc3)cc2)co1 | 400 | 111 | 37 | Ki [2]: 21 nM; Ratio Ki [8]: 19
COCc1nc(-c2ccc(OCCNC[C@H](O)c3cccnc3)cc2)co1 | 210 | 110 | 47 | 
O[C@@H](CNCCOc1ccc(-c2csc(C3CCCC3)n2)cc1)c1cccnc1 | 130 | 159 | 290 | 
O[C@@H](CNCCOc1ccc(-c2coc(COCc3ccccc3)n2)cc1)c1cccnc1 | 50 | 137 | 220 | 
CCc1nc(-c2ccc(OCCNC[C@H](O)c3cccnc3)cc2)co1 | 400 | 133 | 57 | Ki [2]: 37 nM; Ratio Ki [8]: 11
CC(C)c1nc(-c2ccc(OCCNC[C@H](O)c3cccnc3)cc2)co1 | 360 | 135 | 57 | Ki [2]: 49 nM; Ratio Ki [8]: 7.4
O[C@@H](CNCCc1ccc(-c2csc(C(F)(F)F)n2)cc1)c1cccnc1 |  | 94 | 4490 | 
O[C@@H](CNCCOc1ccc(-c2cnco2)cc1)c1cccnc1 |  | 98 | 200 | 
Cc1nc(-c2ccc(OCCNC[C@H](O)c3cccnc3)cc2)c(C)o1 | 1550 | 75 | 606 | 
